Results on 22 molecules are retold here after ChEMBL document CHEMBL4038338 (J Med Chem, 2017).

Each structure is given as a SMILES string. Calls of active or inactive are those of the source. The rule behind the calls is not given here.

For assay [1], the target named is T1, Calpain-1 catalytic subunit (Homo sapiens, UniProt P07384).
T1 sequence (P07384 whole entry): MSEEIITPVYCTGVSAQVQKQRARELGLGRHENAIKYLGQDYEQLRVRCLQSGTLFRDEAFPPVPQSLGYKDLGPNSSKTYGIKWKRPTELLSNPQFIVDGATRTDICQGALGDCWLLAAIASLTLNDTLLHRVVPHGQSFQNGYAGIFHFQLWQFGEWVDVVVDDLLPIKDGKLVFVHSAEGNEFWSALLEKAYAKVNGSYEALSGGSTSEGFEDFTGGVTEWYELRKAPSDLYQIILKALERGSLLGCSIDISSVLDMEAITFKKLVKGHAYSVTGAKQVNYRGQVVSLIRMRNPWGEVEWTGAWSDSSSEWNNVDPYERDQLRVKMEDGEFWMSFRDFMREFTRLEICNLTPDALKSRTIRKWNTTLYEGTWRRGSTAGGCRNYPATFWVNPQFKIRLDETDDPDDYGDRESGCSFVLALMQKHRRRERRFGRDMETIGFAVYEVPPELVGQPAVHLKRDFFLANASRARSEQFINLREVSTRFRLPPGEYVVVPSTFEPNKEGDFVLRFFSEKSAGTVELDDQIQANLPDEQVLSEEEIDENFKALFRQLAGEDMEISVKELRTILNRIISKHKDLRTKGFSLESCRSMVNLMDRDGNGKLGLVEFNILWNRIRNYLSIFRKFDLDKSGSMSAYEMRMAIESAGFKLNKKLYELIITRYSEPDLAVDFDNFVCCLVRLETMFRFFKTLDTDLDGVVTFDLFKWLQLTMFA
Kind of assay: Inhibition of human erythrocytes calpain-1 using Suc-Leu-Tyr-AMC as substrate by kinetic fluorescence assay.

The nature of assay [2]: Selectivity ratio of Ki for human liver cathepsin B to Ki for human erythrocytes calpain-1.
The species named for assay [3] is Homo sapiens. Kind of assay: Selectivity ratio of Ki for recombinant human procathepsin K expressed in Escherichia coli to Ki for human erythrocytes calpain-1. In outline:
(§1)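 Ki ratios from kinetic fluorescence assays. Cathepsins B (0.25 nM), L (1 nM), K (3 nM) and S (0.5 nM) in MES buffer at pH 6.0. All at room temperature; Ki by Cheng-Prusoff.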

Assay [4] in a line: Selectivity ratio of Ki for human liver cathepsin L to Ki for human erythrocytes calpain-1.
The species named for assay [5] is Homo sapiens. Put plainly: Selectivity ratio of Ki for recombinant human cathepsin S expressed in Escherichia coli to Ki for human erythrocytes calpain-1. In outline:
as §1

In assay [6] the target is T2, Calpain-1 catalytic subunit (Homo sapiens) (UniProt P07384).
T2 sequence (whole entry): T1 sequence (P07384 whole entry)
Put plainly: Inhibition of human erythrocytes calpain-1 using Suc-Leu-Tyr-AMC as substrate in presence of up to 10 mM glutathione by kinetic fluorescence assay.

Assay [7] is described as follows: Thiol reactivity using recombinant human full length 13C-labeled La antigen (100 to 324 residues) expressed in Escherichia coli BL21(DE3) by ALARM NMR.

For `NC(=O)C(=O)C(Cc1ccccc1)NC(=O)c1ccccc1-n1ccc(-c2ccccc2)n1` (stereo not drawn), the Ki in assay [1] (read-out: Ki) turned out to be 43 nM. The “Ratio Ki” value in assay [2] is 7; in the assay filed under Homo sapiens [3], 1; in assay [4], 38; in the assay listed under Homo sapiens [5], 82. In assay [6], the inhibition result was “Active”. Besides, the Thiol reactivity entry in assay [7] is given as “Metabolite not detected”.
As for `COc1ccc(-c2ccn(-c3ncccc3C(=O)NC(Cc3ccccc3)C(=O)C(N)=O)n2)cc1` (stereo not drawn), in assay [1] (read-out: Ki), the Ki turned out to be 83 nM. For the same molecule, the “Ratio Ki” value in assay [2] was 11; in the assay filed under Homo sapiens [3] it was 17; in assay [4] it was 81; in the assay filed under Homo sapiens [5] it was more than 500. Further, the inhibition entry in assay [6] is “Active”. In addition, in assay [7], the Thiol reactivity result is “Metabolite not detected”.
Regarding `CCCCC(NC(=O)c1cccnc1-n1cnc(-c2ccccc2)c1)C(=O)C(N)=O` (stereo not drawn), in assay [1] (read-out: Ki), the Ki amounted to 38 nM. Further, the “Ratio Ki” value in assay [2] was less than 1; in the assay listed under Homo sapiens [3], less than 1; in assay [4], 22; in the assay listed under Homo sapiens [5], 22. Besides, in assay [6], the inhibition result was “Active”. Moreover, the Thiol reactivity result in assay [7] is listed as “Metabolite not detected”.
`CC(C)(C)c1ccn(-c2ncccc2C(=O)NC(Cc2ccccc2)C(=O)C(N)=O)n1` (stereo not drawn): the Ki in assay [1] (read-out: Ki) was 81 nM. In addition, the “Ratio Ki” value is 16 in assay [2], 24 in the assay filed under Homo sapiens [3], 10 in assay [4] and 56 in the assay filed under Homo sapiens [5]. The inhibition result in assay [6] is “Active”. Further, in assay [7], the Thiol reactivity result was “Metabolite not detected”.
Turning to `NC(=O)C(=O)C(Cc1ccccc1)NC(=O)c1cccnc1-n1ccc(-c2ccc(C(F)(F)F)cc2)n1` (stereo not drawn), the Ki in assay [1] (read-out: Ki) was determined as 72 nM. Besides, the “Ratio Ki” value in assay [2] was 11; in the assay listed under Homo sapiens [3], 22; in assay [4], 210; in the assay filed under Homo sapiens [5] it was 87. Further, in assay [6], the inhibition result was “Active”. Moreover, the Thiol reactivity result in assay [7] is given as “Metabolite not detected”.
In the case of `NC(=O)C(=O)C(Cc1ccccc1)NC(=O)c1cccnc1-n1cc(-c2ccccc2)cn1` (stereo not drawn), the Ki in assay [1] (read-out: Ki) is 21 nM. Also, the “Ratio Ki” value was less than 1 in assay [2], 1 in the assay listed under Homo sapiens [3], 12 in assay [4] and 14 in the assay listed under Homo sapiens [5]. Also, the inhibition entry in assay [6] is “Active”. For the same molecule, the Thiol reactivity result in assay [7] is reported as “Metabolite not detected”.
On to `NC(=O)C(=O)C(Cc1ccccc1)NC(=O)c1cccnc1-n1ccc(-c2ccc(CN3CCOCC3)cc2)n1` (stereo not drawn), for which the Ki in assay [1] (read-out: Ki) stood at 41 nM. Moreover, the “Ratio Ki” value is less than 1 in assay [2], less than 1 in the assay listed under Homo sapiens [3], 5 in assay [4] and 240 in the assay listed under Homo sapiens [5]. In assay [6], the inhibition result was “Active”. The Thiol reactivity entry in assay [7] was “Metabolite not detected”.
With `CCCCC(NC(=O)c1cccnc1-c1csc(-c2ccccc2)n1)C(=O)C(N)=O` (stereo not drawn), the Ki in assay [1] (read-out: Ki) was 122 nM. In addition, the “Ratio Ki” value in assay [2] was found to be 2; in the assay filed under Homo sapiens [3] it was 1; in assay [4], 13; in the assay filed under Homo sapiens [5], 27. In addition, the inhibition entry in assay [6] is “Active”. For the same molecule, the Thiol reactivity entry in assay [7] is “Metabolite not detected”.
`NC(=O)C(=O)C(Cc1ccccc1)NC(=O)c1cccnc1-n1ccc(C2CC2)n1` (stereo not drawn): the Ki in assay [1] (read-out: Ki) was 94 nM. Moreover, the “Ratio Ki” value in assay [2] turned out to be 4; in the assay listed under Homo sapiens [3], 7; in assay [4], 34; in the assay filed under Homo sapiens [5], 50. Also, in assay [6], the inhibition entry was “Active”. The Thiol reactivity result in assay [7] is reported as “Metabolite not detected”.
Regarding `NC(=O)C(=O)C(Cc1ccccc1)NC(=O)c1cccnc1-n1cccn1` (stereo not drawn), the Ki in assay [1] (read-out: Ki) amounted to 164 nM. The “Ratio Ki” value amounted to 1 in assay [2], 3 in the assay listed under Homo sapiens [3], 20 in assay [4] and 21 in the assay listed under Homo sapiens [5]. Also, the inhibition result in assay [6] was “Active”. Besides, the Thiol reactivity entry in assay [7] is “Metabolite not detected”.
In the case of `NC(=O)C(=O)C(Cc1ccccc1)NC(=O)c1cccnc1-c1csc(-c2ccccc2)n1` (stereo not drawn), the Ki in assay [1] (read-out: Ki) is 38 nM. Besides, the “Ratio Ki” value in assay [2] was determined as 39; in the assay listed under Homo sapiens [3], 11; in assay [4], 139; in the assay filed under Homo sapiens [5], 310. For the same molecule, in assay [6], the inhibition result was “Active”. The Thiol reactivity entry in assay [7] is reported as “Metabolite not detected”.
In the case of `NC(=O)C(=O)C(Cc1ccccc1)NC(=O)c1cccnc1-n1cnc(-c2ccccc2)c1` (stereo not drawn), the Ki in assay [1] (read-out: Ki) turned out to be 45 nM. The “Ratio Ki” value in assay [2] is less than 1; in the assay filed under Homo sapiens [3], less than 1; in assay [4] it was 23; in the assay filed under Homo sapiens [5], 54. Further, the inhibition entry in assay [6] was “Active”. Further, the Thiol reactivity result in assay [7] was “Metabolite not detected”.
On to `NC(=O)C(=O)C(Cc1ccccc1)NC(=O)c1cccnc1-n1ccc(C2CCCCC2)n1` (stereo not drawn), for which the Ki in assay [1] (read-out: Ki) is 56 nM. The “Ratio Ki” value in assay [2] came out at 9; in the assay filed under Homo sapiens [3] it was 10; in assay [4], 33; in the assay listed under Homo sapiens [5], 92. Moreover, the inhibition result in assay [6] is “Active”. Further, the Thiol reactivity entry in assay [7] is given as “Metabolite not detected”.
With `NC(=O)C(=O)C(Cc1ccccc1)NC(=O)c1cccnc1-n1ccc(Cc2ccccc2)n1` (stereo not drawn), the Ki in assay [1] (read-out: Ki) was found to be 38 nM. The “Ratio Ki” value in assay [2] was determined as 9; in the assay filed under Homo sapiens [3] it was 9; in assay [4], 50; in the assay filed under Homo sapiens [5], 75. Besides, the inhibition result in assay [6] was “Active”. In addition, in assay [7], the Thiol reactivity result is on record as “Metabolite not detected”.
Turning to `NC(=O)C(=O)C(Cc1ccccc1)NC(=O)c1cccnc1-n1ccc(C2CCOCC2)n1` (stereo not drawn), the Ki in assay [1] (read-out: Ki) was found to be 48 nM. For the same molecule, the “Ratio Ki” value in assay [2] came out at 14; in the assay filed under Homo sapiens [3], 13; in assay [4], 56; in the assay listed under Homo sapiens [5], 147. Further, in assay [6], the inhibition entry is “Active”. Besides, the Thiol reactivity result in assay [7] is “Metabolite not detected”.
For `NC(=O)C(=O)C(Cc1ccccc1)NC(=O)c1cccnc1-c1coc(-c2ccccc2)n1` (stereo not drawn), in assay [1] (read-out: Ki), the Ki stood at 177 nM. Besides, the “Ratio Ki” value was determined as 11 in assay [2], 20 in the assay listed under Homo sapiens [3], 29 in assay [4] and 127 in the assay filed under Homo sapiens [5]. In assay [6], the inhibition entry is “Active”. Moreover, the Thiol reactivity result in assay [7] is on record as “Metabolite not detected”.
As for `NC(=O)C(=O)C(Cc1ccccc1)NC(=O)c1ccccc1-c1csc(-c2ccccc2)n1` (stereo not drawn), in assay [1] (read-out: Ki), the Ki worked out at 82 nM. Also, the “Ratio Ki” value is 23 in assay [2], less than 1 in the assay listed under Homo sapiens [3], 116 in assay [4] and 186 in the assay filed under Homo sapiens [5]. Besides, the inhibition result in assay [6] is “Active”. The Thiol reactivity entry in assay [7] was “Metabolite not detected”.
For `NC(=O)C(=O)[C@H](Cc1ccccc1)NC(=O)c1cccnc1-n1ccc(-c2ccccc2)n1`, the Ki in assay [1] (read-out: Ki(app)) was 10 nM.
`CCCCC(NC(=O)c1cccnc1-n1cc(-c2ccccc2)cn1)C(=O)C(N)=O` (stereo not drawn): the Ki in assay [1] (read-out: Ki) turned out to be 20 nM. Besides, the “Ratio Ki” value in assay [2] was less than 1; in the assay filed under Homo sapiens [3] it was less than 1; in assay [4], 4; in the assay filed under Homo sapiens [5], 2. The inhibition result in assay [6] is “Active”. Further, the Thiol reactivity result in assay [7] is “Metabolite not detected”.
As for `NC(=O)C(=O)C(Cc1ccccc1)NC(=O)c1cccnc1-n1cc2c(n1)CCCC2` (stereo not drawn), the Ki in assay [1] (read-out: Ki) was 101 nM. The “Ratio Ki” value in assay [2] stood at 2; in the assay filed under Homo sapiens [3], 2; in assay [4], 45; in the assay filed under Homo sapiens [5], 10. The inhibition entry in assay [6] was “Active”. Also, in assay [7], the Thiol reactivity result was “Metabolite not detected”.
For the molecule `NC(=O)C(=O)C(Cc1ccccc1)NC(=O)c1cccnc1-n1ccc(-c2ccc(Cl)cc2)n1` (stereo not drawn), the Ki in assay [1] (read-out: Ki) amounted to 88 nM. Besides, the “Ratio Ki” value in assay [2] was 6; in the assay listed under Homo sapiens [3] it was 9; in assay [4], 89; in the assay filed under Homo sapiens [5], more than 300. Besides, the inhibition entry in assay [6] is “Active”. The Thiol reactivity entry in assay [7] is “Metabolite not detected”.
In the case of `CCCCC(NC(=O)c1cccnc1-n1ccc(-c2ccccc2)n1)C(=O)C(N)=O` (stereo not drawn), the Ki in assay [1] (read-out: Ki) is 32 nM. For the same molecule, the “Ratio Ki” value in assay [2] was 1; in the assay filed under Homo sapiens [3], 2; in assay [4], 25; in the assay listed under Homo sapiens [5], 61. For the same molecule, in assay [6], the inhibition result is “Active”. The Thiol reactivity entry in assay [7] is recorded as “Metabolite not detected”.
